In paper PMC5434479 (Inorganic Chemistry, 2017):
Where two headings read alike, the source gives them in different places.

What was measured:
A549 cells = experiment: Cellular uptake, gold content by ICP-MS, A549 cells; type: cell-based, human; settings: A549, 10 μM, 6 h
[1] = tested on: human fetal lung fibroblast (MRC-5) cells; experiment: MTS antiproliferation assay, MRC-5 healthy fibroblasts; type: cell-based; settings: for times less toxic toward healthy fibroblasts (MRC-5) than toward HL60 and MCF-7: MRC-5 versus HL60 and MCF-7; for IC50: read-out: IC50 ± SE
Method in brief: (§1)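 Culture was at 37 °C, 5% CO2: A549 in RPMI 1640, MCF-7 and MRC-5 in DMEM, each with 10% FCS, 2 mM L-glutamine and penicillin/streptomycin. Seeding per 100 μL was 8 × 10^3 (A549, MCF-7) or 2 × 10^3 (MRC-5). Compound in DMSO was diluted 100-fold into wells (1% DMSO final), tested at several concentrations in triplicate for 72 h. MTS reagent was added for 4 h, then A490 read; IC50 calculated.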

[2] = target: MDM2–p53 interaction (human MDM2 protein, residues 17–125) (Homo sapiens, UniProt Q00987); experiment: Fluorescence polarization assay of MDM2–p53 interaction; type: binding; settings: for disruption of MDM2–p53 interaction in screening (in words): 100 μM
Sequence of MDM2–p53 interaction (human MDM2 protein, residues 17–125) (Q00987 17-125): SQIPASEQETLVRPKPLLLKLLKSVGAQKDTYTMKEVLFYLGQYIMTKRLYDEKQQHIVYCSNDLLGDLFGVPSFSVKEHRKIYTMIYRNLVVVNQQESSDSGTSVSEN
Method in brief: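 Compound in DMSO was added at 1:10. Positive control was wild-type p53 peptide (15–27) at 400 μM final, negative control DMSO, each in triplicate. Plates were incubated 30 min at room temperature and read by polarisation at 490/520 nm, with total fluorescence checked. IC50 came from log(inhibitor) versus response, variable slope.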

[3] = tested on: i-motif-forming sequence from the promoter region of the oncogene hif-1α; experiment: FRET DNA-melting assay, hif-1α i-motif; type: binding; settings: hif-1α i-motif 0.2 μM, 50 equiv (10 μM), pH 7.2
Method in brief: (§2)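 FAM/TAMRA-labelled oligonucleotides were annealed in 10 mM sodium cacodylate with 100 mM NaCl. Buffer was pH 5.5 and 6.0 for hTeloC and pH 7.2 for hif-1α, hTeloG and duplex. Final DNA was 0.2 μM, with compound added at 1:10 by volume. DMSO-matched DNA controls ran in each run. Melting curves were recorded by real-time PCR machine, excitation 470 nm and detection 510 nm. Mean and SD of three experiments.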

MCF-7 cells = experiment: Cellular uptake, gold content by ICP-MS, MCF-7 cells; type: cell-based, human; settings: MCF-7, 1 μM, 6 h
[4] = tested on: human promyelocytic leukemia (HL60) cells; experiment: MTS antiproliferation assay, HL60 cells; type: cell-based; settings: for cell viability: HL60, 1 μM; for cell viability / inhibition of HL60 cell proliferation (in words): 72 h; for inhibition of HL60 cell proliferation (in words): HL60, 10 μM; for IC50: read-out: IC50 ± SE
Method in brief: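 HL60 cells were kept in RPMI 1640 with 10% FCS, 2 mM L-glutamine and penicillin/streptomycin at 37 °C, 5% CO2, and seeded at 3 × 10^4 per 100 μL. Compound predissolved in DMSO was diluted 100-fold into wells (1% DMSO final). Wells received 10 or 1 μM, or a concentration series, in triplicate for 72 h. MTS reagent was added for 4 h, then absorbance read at 490 nm. Screening data were averaged over three experiments; IC50 calculated.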

[5] = tested on: G-quadruplex-forming sequence from the human telomere (hTeloG); experiment: FRET DNA-melting assay, hTeloG; type: binding; settings: hTeloG G-quadruplex 0.2 μM, 50 equiv (10 μM), pH 7.2
Method in brief: as §2

[6] = tested on: human telomeric i-motif sequence (hTeloC); experiment: FRET DNA-melting assay, hTeloC; type: binding; settings: pH 5.5 and pH 6.0; for interaction in preliminary screening (in words): hTeloC i-motif 0.2 μM, 50 equiv (10 μM); for stabilization of telomeric i-motif, pH 6.0 versus pH 5.5 (in words): hTeloC
Method in brief: as §2

[7] = tested on: human breast adenocarcinoma (MCF-7) cells; experiment: MTS antiproliferation assay, MCF-7 cells; type: cell-based; settings: for IC50: read-out: IC50 ± SE
Method in brief: as §1

[8] = tested on: human lung adenocarcinoma epithelial (A549) cells; experiment: MTS antiproliferation assay, A549 cells; type: cell-based; settings: for IC50: read-out: IC50 ± SE
Method in brief: as §1

double-stranded DNA = experiment: FRET DNA-melting assay, double-stranded DNA; type: binding; settings: double-stranded DNA 0.2 μM, 50 equiv (10 μM), pH 7.2
Method in brief: as §2

[9] = Reaction with glutathione monitored by 1H NMR; type: physicochemical; settings: equimolar GSH (10 mM) in DMSO-d6, room temperature, 6 days
MDM2 = MDM2 (Homo sapiens, UniProt Q00987); experiment: STD NMR binding to MDM2; settings: 13.5 μM MDM2, 500 μM compound, 1% DMSO-d6, 25 °C
Sequence of MDM2 (Q00987 whole entry): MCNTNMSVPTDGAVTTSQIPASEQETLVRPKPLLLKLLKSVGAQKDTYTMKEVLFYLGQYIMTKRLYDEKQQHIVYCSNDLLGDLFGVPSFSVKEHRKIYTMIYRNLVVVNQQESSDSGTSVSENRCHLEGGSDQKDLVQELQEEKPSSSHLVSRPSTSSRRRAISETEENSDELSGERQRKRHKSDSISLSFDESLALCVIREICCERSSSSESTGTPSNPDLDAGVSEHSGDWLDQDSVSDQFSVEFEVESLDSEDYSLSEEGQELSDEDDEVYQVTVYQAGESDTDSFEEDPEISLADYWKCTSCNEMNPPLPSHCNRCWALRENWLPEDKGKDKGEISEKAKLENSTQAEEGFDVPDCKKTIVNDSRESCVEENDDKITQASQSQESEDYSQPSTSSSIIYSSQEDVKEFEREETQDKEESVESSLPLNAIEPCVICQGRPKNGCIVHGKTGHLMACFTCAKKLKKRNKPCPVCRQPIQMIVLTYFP
Method in brief: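 STD NMR at 800 MHz used a pseudo-2D sequence with spoil pulses. Protein was saturated by cascades of 49 ms Gaussian pulses, 1 ms apart, on-resonance at 0 ppm and off-resonance at 40 ppm. Saturation lasted 4 s for binding detection and 0.5 s for epitope mapping, 1024 scans each. Blank runs without protein were done. Epitope values were normalised to the most intense proton as 100%.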

Row | Compound | cell uptake (in words) (A549 cells) | times less toxic toward healthy fibroblasts (MRC-5) than toward HL60 and MCF-7 [1] | IC50 ([1]; MRC-5, 72 h incubation, MTS) [µM] | disruption of MDM2–p53 interaction in screening (in words) [2] | interaction in preliminary screening (in words) [3] | cell uptake (in words) (MCF-7 cells) | cell viability [4] | inhibition of HL60 cell proliferation (in words) [4] | IC50 ([4]; HL60, 72 h incubation, MTS) [µM] | interaction in preliminary screening (in words) [5] | interaction in preliminary screening (in words) [6] | stabilization of telomeric i-motif, pH 6.0 versus pH 5.5 (in words) [6] | IC50 ([7]; MCF-7, 72 h incubation, MTS) [µM] | IC50 ([8]; A549, 72 h incubation, MTS) [µM] | also measured
1 | [(C^N^pz^N)Au(1,3,7,9-tetramethylxanthin-8-ylidene)]BF4 [Compound 3] | poorly taken up | 2–4 | 17.6 ± 1.9 | only compounds 1 and 2 appeared to disrupt | good interactions | poorly taken up | nontoxic | completely inhibited cell proliferation | 4.05 ± 0.43 | good interactions | good interactions | does not show any particular difference | 7.9 ± 0.13 | > 50 | –
2 | (C^N^pz^N)Au(6-thioguanine) [Compound 4] | – | – | 4.3 ± 0.7 | – | did not show any interaction | – | 60% | completely inhibited cell proliferation | 0.9 ± 0.22 | did not show any interaction | did not show any interaction | – | 0.78 ± 0.11 | 29 ± 1.8 | interaction in preliminary screening (in words) (double-stranded DNA): did not show any interaction
3 | Nc1nc2nc[nH]c2c(=S)[nH]1 [Compound 6-TG, 6-thioguanine, reference compound] | – | – | – | – | – | – | – | – | – | – | – | – | – | – | IC50 ([1]; Homo sapiens, MRC5, 72 h): > 50 µM; IC50 ± SE ([1]; MRC-5, 72 h incubation, MTS): nontoxic; IC50 ([4]; Homo sapiens, HL-60, 72 h): 0.98 ± 0.07 µM; IC50 ([7]; Homo sapiens, MCF7, 72 h): 0.42 ± 0.13 µM; IC50 ([8]; Homo sapiens, A549, 72 h): > 50 µM
4 | N.N.[Cl][Pt][Cl] [cisplatin, cis-diamminedichloroplatinum(II), reference compound] | – | – | 10.7 ± 3 | – | – | – | – | – | 3.7 ± 0.25 | – | – | – | 21.2 ± 3.9 | 33.7 ± 3.7 | –
5 | [(C^N^pz^N)Au(1,3-dimethylbenzimidazol-2-ylidene)]PF6 [Compound 2] | much higher uptake | 2–4 | 1.4 ± 0.4 | appeared to disrupt the MDM2–p53 interaction | good interactions | highest concentrations | 22% | completely inhibited cell proliferation | 0.31 ± 0.15 | good interactions | good interactions | stabilize the telomeric i-motif structure at pH 6.0 more efficiently than at pH 5.5 | 0.56 ± 0.02 | 7.8 ± 1.3 | intracellular gold concentration, times higher than that of 1 (A549 cells): ~4; intracellular gold concentration, times higher than that of 3 (A549 cells): ~11; IC50 ([2]; 10 nM HDM2 and tagged peptide, pH 7.4): 31.1 ± 1.1 µM; stability toward GSH [9]: high stability; binding to MDM2 in solution (in words) (MDM2): clearly confirmed the binding; times more potent than 3 ([7]; MCF-7, ratio of IC50 values): up to 14; times more toxic than (benzimidazolylidene)AuCl ([7]; MCF-7, comparator value ref 44): more than 10; times more toxic than cisplatin ([8]; A549, ratio of IC50 values): 4; toxicity relative to (benzimidazolylidene)AuCl ([8]; A549, comparator value ref 25b): more than twice as toxic
